Laboratory results from ChEMBL document CHEMBL3576866, “Discovery of a Cyclic Boronic Acid β-Lactamase Inhibitor (RPX7009) with Utility vs Class A Serine Carbapenemases” (J Med Chem, 2015).
≈ marks a conversion by molar mass, not a printed value. One block for each compound: values may come before it. Calls of active or inactive are those of the source. No cut-off for these calls is given here.

Legend:
[1] = molecular target: Beta-lactamase (Klebsiella pneumoniae) (UniProt Q93LQ9); assay: Inhibition of Klebsiella pneumoniae KP1004 KPC 2 carbapenemase assessed as minimum concentration required to reduce biapenem MIC from […] ug/ml to 1 ug/mL by broth microdilution method
Klebsiella pneumoniae [2] = assay: Antibacterial activity against Klebsiella pneumoniae KP1004 by broth microdilution method; format: functional, organism-based
Klebsiella oxytoca [3] = assay: Antibacterial activity against Klebsiella oxytoca KX1017 expressing KPC2/OXA2/SHV30 by broth microdilution method; format: functional
Klebsiella pneumoniae [4] = assay: Antibacterial activity against Klebsiella pneumoniae KP1084 expressing KPC3/SHV-11/TEM-1 by broth microdilution method; format: functional
Klebsiella pneumoniae [5] = assay: Antibacterial activity against Klebsiella pneumoniae KP1088 expressing KPC3/SHV-11/TEM-1 by broth microdilution method; format: functional
Klebsiella pneumoniae [6] = assay: Antibacterial activity against Klebsiella pneumoniae KP1008 expressing KPC2 by broth microdilution method; format: functional
Escherichia coli = assay: microbe, parasite or virus in culture; settings: EC1007
Klebsiella pneumoniae [7] = assay: Antibacterial activity against Klebsiella pneumoniae KP1004 expressing KPC2/TEM1/SHV11 by broth microdilution method; format: functional
Klebsiella pneumoniae [8] = assay: Antibacterial activity against Klebsiella pneumoniae KP1087 expressing KPC2/CTX-M-15/SHV-11/TEM-1 by broth microdilution method; format: functional
Enterobacter cloacae = assay: Antibacterial activity against Enterobacter cloacae ECL1058 expressing KPC3/SHV-11/TEM-1 by broth microdilution method; format: functional
Klebsiella oxytoca [9] = assay: Antibacterial activity against Klebsiella oxytoca KX1019 expressing KPC2/OXA2 by broth microdilution method; format: functional
Klebsiella pneumoniae [10] = assay: Antibacterial activity against Klebsiella pneumoniae KP1082 expressing KPC2/SHV-1 by broth microdilution method; format: functional
Klebsiella pneumoniae [11] = assay: Antibacterial activity against Klebsiella pneumoniae KP1083 expressing KPC3/SHV-1/TEM-1 by broth microdilution method; format: functional
[12] = Inhibition of Escherichia coli MV1183 TEM-1 using nitrocefin as substrate preincubated for 10 mins followed by substrate addition measured for 500 secs
Klebsiella pneumoniae [13] = assay: Antibacterial activity against Klebsiella pneumoniae KP1074 in Swiss webster neutropenic mouse lung infection model assessed as change in log10 CFU in lung at 50 mg/kg, ip administered every 2 hrs starting at 2 hrs postinfection measured after 24 hrs relative to control; format: functional
Procedure, shortened: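 Swiss Webster mice made neutropenic with cyclophosphamide and infected intratracheally under isoflurane with KP1074. […] Lungs harvested 24 h after the start of treatment, homogenized and plated for CFU.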

Klebsiella pneumoniae [14] = assay: Antibacterial activity against Klebsiella pneumoniae KP1074 in Swiss webster neutropenic mouse lung infection model assessed as change in log10 CFU in lung at 100 mg/kg, ip administered every 2 hrs starting at 2 hrs postinfection measured after 24 hrs relative to control; format: functional
Procedure, shortened: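 Neutropenic (cyclophosphamide) Swiss Webster mice infected intratracheally under isoflurane anesthesia with K. pneumoniae KP1074. […] Lungs removed 24 h after start of treatment, homogenized and plated for bacterial counts (CFU).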

Chain of Beta-lactamase (Klebsiella pneumoniae) (Q93LQ9 as listed by the source): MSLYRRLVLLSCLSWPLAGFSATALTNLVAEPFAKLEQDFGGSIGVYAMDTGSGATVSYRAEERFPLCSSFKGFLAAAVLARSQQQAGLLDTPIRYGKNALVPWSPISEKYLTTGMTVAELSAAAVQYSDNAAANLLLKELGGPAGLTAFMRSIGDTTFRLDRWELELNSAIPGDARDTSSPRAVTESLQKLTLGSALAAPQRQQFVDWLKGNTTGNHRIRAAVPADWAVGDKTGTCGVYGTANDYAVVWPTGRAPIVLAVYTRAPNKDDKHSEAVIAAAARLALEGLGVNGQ

- MEC [1]: 0.61 µg/mL
Structure (SMILES): Nc1nc(CC(=O)N[C@H]2CC[C@@H](CC(=O)O)OB2O)cs1
- Activity (Klebsiella pneumoniae [2]): inactive

- MEC [1]: 0.15 µg/mL
Structure (SMILES): O=C(O)C[C@@H]1CC[C@H](NC(=O)Cc2ccccn2)B(O)O1
- Activity (Klebsiella pneumoniae [2]): inactive

- MEC [1]: 0.15 µg/mL
Structure (SMILES): O=C(O)C[C@@H]1CC[C@H](NC(=O)Cc2ccccc2)B(O)O1
- Activity (Klebsiella pneumoniae [2]): inactive

- MEC [1]: 0.61 µg/mL
Structure (SMILES): O=C(O)C[C@@H]1CC[C@H](NC(=O)C(O)c2ccccc2)B(O)O1 (some centres undefined)
- Activity (Klebsiella pneumoniae [2]): inactive

- MEC [1]: 0.16 µg/mL
Structure (SMILES): O=C(O)C[C@@H]1CC[C@H](NC(=O)Cc2ccccc2O)B(O)O1
- Activity (Klebsiella pneumoniae [2]): inactive

- MEC [1]: 0.15 µg/mL
Structure (SMILES): O=C(O)C[C@@H]1CC[C@H](NC(=O)Cc2cccnc2)B(O)O1
- Activity (Klebsiella pneumoniae [2]): inactive

- MEC [1]: 0.15 µg/mL
Structure (SMILES): O=C(O)C[C@@H]1CC[C@H](NC(=O)Cc2ccncc2)B(O)O1
- Activity (Klebsiella pneumoniae [2]): inactive

- MEC [1]: 0.3 µg/mL
Structure (SMILES): N[C@H](C(=O)N[C@H]1CC[C@@H](CC(=O)O)OB1O)c1ccccc1
- Activity (Klebsiella pneumoniae [2]): inactive

The next lines start with the compound.

Structure (SMILES): C[C@@H](O)[C@H]1C(=O)N2C(C(=O)O)=C(S[C@@H]3CN[C@H](C(=O)Nc4cccc(C(=O)O)c4)C3)[C@H](C)[C@H]12
- MIC (Klebsiella oxytoca [3]): 16 µg/mL (≈ 33.6 µM)
- MIC (Klebsiella pneumoniae [4]): > 64 µg/mL
- MIC (Klebsiella pneumoniae [5]): 16 µg/mL (≈ 33.6 µM)
- MIC (Klebsiella pneumoniae [6]): 8 µg/mL (≈ 16.8 µM)
- MIC (Escherichia coli): 8 µg/mL (≈ 16.8 µM)
- MIC (Klebsiella pneumoniae [7]): 32 µg/mL (≈ 67.3 µM)
- MIC (Klebsiella pneumoniae [8]): > 64 µg/mL
- MIC (Enterobacter cloacae): 32 µg/mL (≈ 67.3 µM)
- MIC (Klebsiella oxytoca [9]): 16 µg/mL (≈ 33.6 µM)
- MIC (Klebsiella pneumoniae [10]): 4 µg/mL (≈ 8.41 µM)
- MIC (Klebsiella pneumoniae [11]): 32 µg/mL (≈ 67.3 µM)

Structure (SMILES): NCCSCC(=O)N[C@H]1CC[C@@H](CC(=O)O)OB1O
- MEC [1]: 0.3 µg/mL
- Activity (Klebsiella pneumoniae [2]): inactive

Structure (SMILES): C[C@@H](O)[C@H]1C(=O)N2C(C(=O)O)=C(SCCNC=N)C[C@H]12 [IMIPENEM ANHYDROUS]
- MIC (Klebsiella oxytoca [3]): 8 µg/mL (≈ 26.7 µM)
- MIC (Klebsiella pneumoniae [4]): 64 µg/mL (≈ 214 µM)
- MIC (Klebsiella pneumoniae [5]): 32 µg/mL (≈ 107 µM)
- MIC (Klebsiella pneumoniae [6]): 4 µg/mL (≈ 13.4 µM)
- MIC (Escherichia coli): 8 µg/mL (≈ 26.7 µM)
- MIC (Klebsiella pneumoniae [7]): 8 µg/mL (≈ 26.7 µM)
- MIC (Klebsiella pneumoniae [8]): 16 µg/mL (≈ 53.4 µM)
- MIC (Enterobacter cloacae): 8 µg/mL (≈ 26.7 µM)
- MIC (Klebsiella oxytoca [9]): 4 µg/mL (≈ 13.4 µM)
- MIC (Klebsiella pneumoniae [10]): 4 µg/mL (≈ 13.4 µM)
- MIC (Klebsiella pneumoniae [11]): 16 µg/mL (≈ 53.4 µM)

Structure (SMILES): CC(=O)NC(Cc1cccc(C(=O)O)c1O)B(O)O (centres undefined)
- Ki [12]: 13 nM

Structure (SMILES): C[C@@H](O)[C@H]1C(=O)N2C(C(=O)[O-])=C(SC3Cn4cnc[n+]4C3)[C@H](C)[C@H]12 (some centres undefined) [BIAPENEM]
- MIC (Klebsiella oxytoca [3]): 4 µg/mL (≈ 11.4 µM)
- MIC (Klebsiella pneumoniae [4]): 64 µg/mL (≈ 183 µM)
- MIC (Klebsiella pneumoniae [5]): 32 µg/mL (≈ 91.3 µM)
- MIC (Klebsiella pneumoniae [6]): 8 µg/mL (≈ 22.8 µM)
- MIC (Escherichia coli): 8 µg/mL (≈ 22.8 µM)
- MIC (Klebsiella pneumoniae [7]): 8 µg/mL (≈ 22.8 µM)
- MIC (Klebsiella pneumoniae [8]): 16 µg/mL (≈ 45.7 µM)
- deltalog10CFU (Klebsiella pneumoniae [13]): 0.88
- MIC (Enterobacter cloacae): 8 µg/mL (≈ 22.8 µM)
- MIC (Klebsiella oxytoca [9]): 8 µg/mL (≈ 22.8 µM)
- MIC (Klebsiella pneumoniae [10]): 4 µg/mL (≈ 11.4 µM)
- MIC (Klebsiella pneumoniae [11]): 16 µg/mL (≈ 45.7 µM)

Structure (SMILES): C[C@@H](O)[C@H]1C(=O)N2C(C(=O)O)=C(S[C@@H]3CN[C@H](C(=O)N(C)C)C3)[C@H](C)[C@H]12 [MEROPENEM]
- MIC (Klebsiella oxytoca [3]): 4 µg/mL (≈ 10.4 µM)
- MIC (Klebsiella pneumoniae [4]): > 64 µg/mL
- MIC (Klebsiella pneumoniae [5]): 8 µg/mL (≈ 20.9 µM)
- MIC (Klebsiella pneumoniae [6]): 4 µg/mL (≈ 10.4 µM)
- MIC (Escherichia coli): 4 µg/mL (≈ 10.4 µM)
- deltalog10CFU (Klebsiella pneumoniae [14]): 1.41
- MIC (Klebsiella pneumoniae [7]): 8 µg/mL (≈ 20.9 µM)
- MIC (Klebsiella pneumoniae [8]): 64 µg/mL (≈ 167 µM)
- MIC (Enterobacter cloacae): 8 µg/mL (≈ 20.9 µM)
- MIC (Klebsiella oxytoca [9]): 4 µg/mL (≈ 10.4 µM)
- MIC (Klebsiella pneumoniae [10]): 4 µg/mL (≈ 10.4 µM)
